# Compound activity as filed in PubChem.
# Apaf-1 inh – blocks human Apaf-1 apoptosome activity | O14727 | reconstituted apoptosome caspase-3 activity, DEVD-Rh110 fluorescence | inhibition, % at 20 µM | 330,000 tested, 0.71% active | AID 489030; active = inhibition of at least 40% at 20 µM;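 note: plate controls were DMSO wells for no effect and DEVD-CHO caspase inhibitor wells for full effect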
#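 Material: biochemical Apaf-1 apoptosome reconstitution. Medium: Hepes buffer, pH 7.5. Also added: cytochrome c activation, bis-DEVD rhodamine 110 substrate. Timing: 30 min compound preincubation, 50 min activation, room temperature. Measured by: rhodamine 110 fluorescence at Ex 480/Em 540 nm.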
# MEKK2 mut-MEK5 – signal of MEK5 binding to mutant human MEKK2 PB1 domain. bead flow cytometry, Alexa488-MEK5 binding to MEKK2 mutant. percent response, % at 10 µM. 290,000 tested, 0.35% active; in the data active = percent response above about 24%, passing the limit was not always enough
# MEKK2wt PB1 HTS – raises or lowers MEK5 binding to wildtype human MEKK2 PB1 domain. Q9Y2U5. bead flow cytometry, Alexa488-MEK5 binding to MEKK2 WT; actives lie on both sides. binding response (% of control), % at 10 µM. 290,000 tested, 1.1% active; in the data active = binding response below about 67% or above about 130%
# Pemphigus Ab inh – human desmoglein-3 autoantibody binding inhibition | P32926 | DSG3-coupled beads, scFv-anti-DSG3-GFP binding, flow cytometry; hits give low values | binding (percent of control), % at 10 µM | 310,000 tested, 0.48% active | AID 588358;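 active = binding more than 3 SD below its plate's average and above zero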;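 note: hits lower antibody fragment binding to DSG3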
# MEKK3 PB1 HTS – modulators (inhibitors or enhancers) of MEK5 binding to human MEKK3 PB1 domain; Q99759; bead-based flow cytometry, Alexa488-MEK5 binding to MEKK3; actives lie on both sides; 0 = blocked by unlabeled MEK5, 100 = vehicle; binding response (% of control), % at 10 µM; 290,000 tested, 1.4% active; AID 1529;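 active = binding response more than 3 SD above or below the average of its plate-row segment, actives on both sides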;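 note: Alexa488 bead fluorescence after subtracting the streptavidin-only scavenger bead signal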
# UBC13 inh – human UBC13 polyubiquitination inhibition; UBC13 polyubiquitin chain formation, TR-FRET; AID 485273; 330,000 tested, 0.47% active; P61088; inhibition, % at 20 µM; in the data active = inhibition above about 45%, passing the limit was not always enough
# Target sequence (P61088 whole entry, looked up): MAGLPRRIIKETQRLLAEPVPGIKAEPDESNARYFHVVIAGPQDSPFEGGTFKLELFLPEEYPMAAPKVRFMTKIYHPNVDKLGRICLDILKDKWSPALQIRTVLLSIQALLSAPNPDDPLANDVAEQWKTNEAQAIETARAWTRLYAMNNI
# Apaf-1 inh conf2 – confirmation of Apaf-1 inhibitors; shares compounds with Apaf-1 inh; reconstituted apoptosome, caspase-3 DEVD-Rh110 fluorescence; inhibition, % at 20 µM; 1,800 tested, 25% active;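 active = mean inhibition of at least 40% at 20 µM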;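 note: plate controls were DMSO wells for no effect and DEVD-CHO caspase inhibitor control wells for full effect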
# Rh110 quench – Rh110 signal interference in Apaf-1 inhibitor counter-screen. shares compounds with Apaf-1 inh. Rh110 fluorescence interference, quenched caspase reaction. activation (fluorescence interference), % at 20 µM. 1,800 tested, under 10 active. AID 504615;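 active = signal rise of 40% or more at 20 µM, treated as a fluorescence artifact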
# Apaf1 inh interf – counter-screen for Apaf-1 inhibitors: fluorescence interference, dose response; 460 tested, under 10 active; AID 588538; IC50, µM; shares compounds with Apaf-1 inh; fluorescence interference counterscreen, Apaf-1 assay format; call rule not given here
# * = called active by the depositor; . = not tested or not shown. Most compounds without a hit are left out; they make up all but 3.2% or so of the library.
SMILES,Apaf-1 inh,MEKK2 mut-MEK5,MEKK2wt PB1 HTS,Pemphigus Ab inh,MEKK3 PB1 HTS,UBC13 inh,Apaf-1 inh conf2,Rh110 quench,others
COc1ccc(C(CNC(=O)c2cccc(NS(=O)(=O)c3ccc(C)c(F)c3)c2)N(C)C)cc1 (stereo unspecified),52*,.,.,102,.,13,37,-6,
Cc1ccc(-c2ccc(/C=N\NC(=O)C3C(=O)NCC3c3ccccc3)o2)cc1Cl (stereo unspecified),43*,2,102,101,107,-2,35,14,
COc1ccc(N)cc1-n1c(C)ccc1C,84*,-8,88,82,92,-27,24,-2,
Cc1ccc(/C=C2/Sc3ccc(C(=O)NCCN4CCOCC4)cc3NC2=O)cc1,17,4,108,111,101,6,.,.,
Cc1ccc(NC(=O)CCNS(=O)(=O)c2ccccc2F)cc1S(=O)(=O)N1CCOCC1,0,.,.,100,.,-1,.,.,
Cc1[nH]n(-c2ccccc2)c(=O)c1/C=N/Nc1nncc(-c2ccccc2)n1,81*,1,100,119,101,-37,89*,10,Apaf1 inh interf=>100
COc1ccc(CCN2C(=O)c3[nH]nc(-c4ccccc4O)c3C2c2cccc(Cl)c2)cc1 (stereo unspecified),41*,3,92,110,107,-7,10,13,
COCc1cc(CN2CCCC2)c(O)c2ncccc12,-10,1,103,123,102,-15,.,.,
CCOc1ccc(/C=N/NC(=O)C2(O)c3ccccc3-c3ccccc32)cc1,1,-1,100,98,96,5,.,.,
CCCc1[nH]nc2c1C(c1ccc(OC)c(CSC3=NCCS3)c1)C(C#N)=C(N)O2 (stereo unspecified),41*,2,103,110,105,-1,43*,11,Apaf1 inh interf=>100
CN(Cc1ccccc1OCCO)CC1CCCN(CCc2ccc(Cl)cc2)C1 (stereo unspecified),7,15,131,109,106,7,.,.,
COc1cccc(NC(=O)N2CCCC2C(=O)NCc2ccccc2F)c1 (stereo unspecified),-13,5,102,119,99,4,.,.,
Cc1ccccc1NC1=C/C(=N\S(=O)(=O)c2cccs2)c2ccccc2C1=O,97*,-3,91,97,99,-167,99*,-7,Apaf1 inh interf=>100
[O-]/C(=C(\C(=S)Nc1cccc2ccccc12)[n+]1ccccc1)c1ccc(Cl)s1,47*,0,101,98,99,-12,15,-2,
CCC(=O)Nc1c(C#N)c2nc3ccccc3nc2n1-c1ccc(C)cc1,.,.,.,91,.,.,.,.,
COc1cc(CNc2ccc(O)cc2)cc(Br)c1OCc1ccccc1F,96*,5,85,103,99,0,23,14,
CN(C)S(=O)(=O)c1ccc(N2CCCC2)c(C(=O)Nc2ccccc2N2CCOCC2)c1,.,.,.,104,.,.,.,.,
Cn1ncc2c1NC(c1ccc(F)cc1)SCC2=O (stereo unspecified),.,.,.,98,.,.,.,.,
Cc1cc(C)c2nc(N(CCN(C)C)C(=O)c3ccc(S(=O)(=O)N(C)CC4CCCO4)cc3)sc2c1 (stereo unspecified),49*,19,131,110,109,2,10,7,
CCOc1cccc(N(C(=O)C2COc3ccccc3O2)C(C(=O)NC2CCCCC2)c2ccc(O)cc2)c1 (stereo unspecified),47*,-2,92,.,96,3,11,1,
COc1ccc(C(C)(C)C)cc1NC(=O)CNc1cccc2ccccc12,44*,1,106,96,111,-60,29,7,
